System: U2OS
Assay: Multiplex assay against U2OS
Assay type: toxicity, cell-based
Conditions: human
Procedure, shortened: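 Phenotypes for tubulin, mitochondrial mass and membrane permeability are expressed as per cents of healthy-nucleus cells. Cells were stained live at seeding with Hoechst33342, BioTracker Green Microtubule Cytoskeleton Dye, MitoTracker Red and Annexin V Alexa Fluor 680, then imaged after compound addition on a CQ1 microscope at 37°C and 5% CO2. Machine-learning gating in CellPathfinder separated Hoechst high-intensity objects from normal cells, divided normal cells by nuclear state (healthy, pyknosed, fragmented) and divided pyknosed cells into mitotic or apoptotic.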

[1] = 12 h, 1 µM, compound concentration 1 uM, replicate 1
[2] = 12 h, 1 µM, compound concentration 1 uM, replicate 2
[3] = 12 h, 10 µM, compound concentration 10 uM, replicate 1
[4] = 12 h, 10 µM, compound concentration 10 uM, replicate 2
[5] = 24 h, 1 µM, compound concentration 1 uM, replicate 1
[6] = 24 h, 1 µM, compound concentration 1 uM, replicate 2
[7] = 24 h, 10 µM, compound concentration 10 uM, replicate 1
[8] = 24 h, 10 µM, compound concentration 10 uM, replicate 2
[9] = 48 h, 1 µM, compound concentration 1 uM, replicate 1
[10] = 48 h, 1 µM, compound concentration 1 uM, replicate 2
[11] = 48 h, 10 µM, compound concentration 10 uM, replicate 1
[12] = 48 h, 10 µM, compound concentration 10 uM, replicate 2

## COc1cc(NC(=O)CCN2CCC(OC(=O)Nc3ccccc3-c3ccccc3)CC2)c(Cl)cc1CNC[C@H](O)c1ccc(O)c2[nH]c(=O)ccc12 [BATEFENTEROL]
[1]
  Population Apoptotic (%): 68%
  Population Fragmented Nuclei (%): 29%
  Population Healthy Nuclei (%): 49%
  Population Hoechst High Intensity Objects (%): 4%
  Population Membrane Permeable-Phenotype (%): 5%
  Population Mitochondria Different-Phenotype (%): 5%
  Population Mitotic Cells (%): 31%
  Population Normal (%): 95%
  Population Pyknosed Nuclei (%): 21%
  Population Tubulin-Different-Phenotype (%): 4%
  Total Cell Count: 159
[2]
  Population Apoptotic (%): 85%
  Population Fragmented Nuclei (%): 14%
  Population Healthy Nuclei (%): 78%
  Population Hoechst High Intensity Objects (%): 1%
  Population Membrane Permeable-Phenotype (%): 9%
  Population Mitochondria Different-Phenotype (%): 6%
  Population Mitotic Cells (%): 14%
  Population Normal (%): 98%
  Population Pyknosed Nuclei (%): 7%
  Population Tubulin-Different-Phenotype (%): 7%
  Total Cell Count: 98
[3]
  Population Apoptotic (%): 72%
  Population Fragmented Nuclei (%): 37%
  Population Healthy Nuclei (%): 44%
  Population Hoechst High Intensity Objects (%): 6%
  Population Membrane Permeable-Phenotype (%): 60%
  Population Mitochondria Different-Phenotype (%): 67%
  Population Mitotic Cells (%): 27%
  Population Normal (%): 93%
  Population Pyknosed Nuclei (%): 18%
  Population Tubulin-Different-Phenotype (%): 75%
  Total Cell Count: 196
[4]
  Population Apoptotic (%): 88%
  Population Fragmented Nuclei (%): 18%
  Population Healthy Nuclei (%): 59%
  Population Hoechst High Intensity Objects (%): 7%
  Population Membrane Permeable-Phenotype (%): 57%
  Population Mitochondria Different-Phenotype (%): 95%
  Population Mitotic Cells (%): 11%
  Population Normal (%): 92%
  Population Pyknosed Nuclei (%): 22%
  Population Tubulin-Different-Phenotype (%): 97%
  Total Cell Count: 82
[5]
  Population Apoptotic (%): 74%
  Population Fragmented Nuclei (%): 27%
  Population Healthy Nuclei (%): 55%
  Population Hoechst High Intensity Objects (%): 2%
  Population Membrane Permeable-Phenotype (%): 9%
  Population Mitochondria Different-Phenotype (%): 9%
  Population Mitotic Cells (%): 25%
  Population Normal (%): 97%
  Population Pyknosed Nuclei (%): 17%
  Population Tubulin-Different-Phenotype (%): 5%
  Total Cell Count: 182
[6]
  Population Apoptotic (%): 100%
  Population Fragmented Nuclei (%): 12%
  Population Healthy Nuclei (%): 75%
  Population Hoechst High Intensity Objects (%): 1%
  Population Membrane Permeable-Phenotype (%): 5%
  Population Mitochondria Different-Phenotype (%): 6%
  Population Mitotic Cells (%): 0%
  Population Normal (%): 98%
  Population Pyknosed Nuclei (%): 11%
  Population Tubulin-Different-Phenotype (%): 2%
  Total Cell Count: 103
[7]
  Population Apoptotic (%): 79%
  Population Fragmented Nuclei (%): 38%
  Population Healthy Nuclei (%): 38%
  Population Hoechst High Intensity Objects (%): 4%
  Population Membrane Permeable-Phenotype (%): 32%
  Population Mitochondria Different-Phenotype (%): 59%
  Population Mitotic Cells (%): 20%
  Population Normal (%): 95%
  Population Pyknosed Nuclei (%): 22%
  Population Tubulin-Different-Phenotype (%): 44%
  Total Cell Count: 199
[8]
  Population Apoptotic (%): 73%
  Population Fragmented Nuclei (%): 29%
  Population Healthy Nuclei (%): 42%
  Population Hoechst High Intensity Objects (%): 9%
  Population Membrane Permeable-Phenotype (%): 52%
  Population Mitochondria Different-Phenotype (%): 91%
  Population Mitotic Cells (%): 26%
  Population Normal (%): 90%
  Population Pyknosed Nuclei (%): 27%
  Population Tubulin-Different-Phenotype (%): 91%
  Total Cell Count: 93
[9]
  Population Apoptotic (%): 82%
  Population Fragmented Nuclei (%): 26%
  Population Healthy Nuclei (%): 54%
  Population Hoechst High Intensity Objects (%): 3%
  Population Membrane Permeable-Phenotype (%): 3%
  Population Mitochondria Different-Phenotype (%): 5%
  Population Mitotic Cells (%): 17%
  Population Normal (%): 96%
  Population Pyknosed Nuclei (%): 19%
  Population Tubulin-Different-Phenotype (%): 3%
  Total Cell Count: 242
[10]
  Population Apoptotic (%): 85%
  Population Fragmented Nuclei (%): 17%
  Population Healthy Nuclei (%): 64%
  Population Hoechst High Intensity Objects (%): 4%
  Population Mitochondria Different-Phenotype (%): 1%
  Population Mitotic Cells (%): 14%
  Population Normal (%): 95%
  Population Pyknosed Nuclei (%): 17%
  Population Tubulin-Different-Phenotype (%): 1%
  Total Cell Count: 123
[11]
  Population Apoptotic (%): 92%
  Population Fragmented Nuclei (%): 41%
  Population Healthy Nuclei (%): 39%
  Population Hoechst High Intensity Objects (%): 6%
  Population Membrane Permeable-Phenotype (%): 31%
  Population Mitochondria Different-Phenotype (%): 43%
  Population Mitotic Cells (%): 7%
  Population Normal (%): 93%
  Population Pyknosed Nuclei (%): 18%
  Population Tubulin-Different-Phenotype (%): 23%
  Total Cell Count: 221
[12]
  Population Apoptotic (%): 94%
  Population Fragmented Nuclei (%): 29%
  Population Healthy Nuclei (%): 32%
  Population Hoechst High Intensity Objects (%): 10%
  Population Membrane Permeable-Phenotype (%): 38%
  Population Mitochondria Different-Phenotype (%): 70%
  Population Mitotic Cells (%): 5%
  Population Normal (%): 89%
  Population Pyknosed Nuclei (%): 37%
  Population Tubulin-Different-Phenotype (%): 48%
  Total Cell Count: 105

— ChEMBL document CHEMBL5058577, “EUbOPEN Chemogenomics Library 2 (Multiplex)” (2022)
